ChEMBL document CHEMBL3352101, “Synthesis and inhibitory activity on hepatitis C virus RNA replication of 4-(1,1,1,3,3,3-hexafluoro-2-hydroxy-2-propyl)aniline analogs” (Bioorg Med Chem Lett, 2014)
Calls of active or inactive are those of the source. The calls are words filed in the database; no cut-off is given here.

What was measured:
[1] = test system: Hepatitis C virus; test: Inhibition of HCV RNA replication in human Li23 cells (ORL8 system) by renilla luciferase reporter gene based replication assay; assay type: functional, organism-based, Hepacivirus hominis
[2] = Selectivity index, ratio of CC50 against human Li23 cells to EC50 against HCV RNA replication in human Li23 cells
Summary of the method: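 SI was calculated as CC50/EC50. CC50 in Li23 cells came from a WST-1 assay. EC50 came from the ORL8 genome-length HCV RNA Renilla luciferase replication assay. All assays were done in triplicate.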

[3] = Cytotoxicity against human Li23 cells by WST assay
[4] = test system: Hepatitis C virus; test: Inhibition of HCV RNA replication in human Li23 cells (ORL8 system) in presence of 1 IU/mL IFN-alpha by renilla luciferase reporter gene based replication assay; assay type: functional, organism-based; details: Hepacivirus hominis
Summary of the method: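 Li23 human hepatoma cells carrying replicating genome-length HCV RNA with a Renilla luciferase reporter (ORL8). Test compound given at a range of concentrations together with IFN-alpha at 1 IU/mL, with a vehicle control. HCV RNA replication read as luciferase reporter activity. Assays run in triplicate.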

[5] = test system: Hepatitis C virus; test: Inhibition of HCV RNA replication in human HuH7 cells (OR6 system) by renilla luciferase reporter gene based replication assay; assay type: functional, organism-based, Hepacivirus hominis; details: Huh-7
Summary of the method: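 The OR6 system carries genome-length HCV RNA with a Renilla luciferase reporter in HuH-7 hepatoma cells. Replication inhibition was measured and EC50 determined from runs done in triplicate.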

[6] = test system: Hepatitis C virus; test: Potentiation of 1 IU/mL IFN-alpha-induced inhibition of HCV RNA replication in human Li23 cells (ORL8 system) by renilla luciferase reporter gene based replication assay; assay type: functional, organism-based; details: Hepacivirus hominis
Summary of the method: (§1)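 Genome-length HCV RNA replication was read by Renilla luciferase in ORL8 (Li23) cells. Increasing compound concentrations were combined with IFN-α alone (1 IU/mL) or with IFN-α plus ribavirin (1 IU/mL + 6.3 µM; 4 IU/mL + ribavirin also tested). Assays were done in triplicate.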

[7] = test system: Hepatitis C virus; test: Potentiation of 1 IU/mL IFN-alpha and 6.3 uM ribavirin-induced inhibition of HCV RNA replication in human Li23 cells (ORL8 system) by renilla luciferase reporter gene based replication assay; assay type: functional, organism-based; details: Hepacivirus hominis; summary of the method: as §1
[8] = test system: Hepatitis C virus; test: Inhibition of HCV RNA replication in human Li23 cells (ORL8 system) at 5 uM in presence of 10 to 200 uM vitamin E by renilla luciferase reporter gene based replication assay; assay type: functional, organism-based; details: Hepacivirus hominis
Summary of the method: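 Genome-length HCV RNA replication was measured by Renilla luciferase in ORL8 (Li23) cells. Vitamin E was given at various concentrations, with the test compound absent or present at 5 µM. Assays were done in triplicate.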

[9] = test system: Li23; test: Induction of ROS generation in human Li23 cells (ORL8 system); assay type: functional, cell-based
Summary of the method: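 ROS production in the ORL8 genome-length HCV RNA replicon system (Li23 cells) was measured by FACS analysis at a series of compound concentrations.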

With COc1cccc(S(=O)(=O)N(C)c2ccc(C(O)(C(F)(F)F)C(F)(F)F)cc2)c1 the EC50 [1] was 2.1 µM, the “Ratio CC50/EC50” value [2] was 6.2 and the CC50 [3] was 13 µM.

For CN(Cc1ccccc1)c1ccc(C(O)(C(F)(F)F)C(F)(F)F)cc1, the EC50 [1] was 3 µM, the “Ratio CC50/EC50” value [2] was 4.3 and the CC50 [3] was 13 µM.

In the case of O=C(c1ccccc1)N(Cc1ccccc1)c1ccc(C(O)(C(F)(F)F)C(F)(F)F)cc1, the EC50 [1] is reported as 2.9 µM, the “Ratio CC50/EC50” value [2] is reported as 2.6 and the CC50 [3] is reported as 7.5 µM.

CN(C(=O)c1ccccc1)c1ccc(C(OCCO)(C(F)(F)F)C(F)(F)F)cc1 showed an EC50 [1] of 11 µM and a CC50 [3] greater than 20 µM.

For CN(C(=O)Cc1ccccc1)c1ccc(C(O)(C(F)(F)F)C(F)(F)F)cc1, the EC50 [1] was greater than 100 µM and the CC50 [3] was 27 µM.

With CN(C(=O)c1ccsc1)c1ccc(C(O)(C(F)(F)F)C(F)(F)F)cc1 the EC50 [1] was 17 µM, the “Ratio CC50/EC50” value [2] was 2.6 and the CC50 [3] was 44 µM.

In the case of NC(=O)c1ncn([C@@H]2O[C@H](CO)[C@@H](O)[C@H]2O)n1 [RIBAVIRIN], the EC50 [1] is reported as 8.7 µM and the inhibition [4] is reported as “Active”.

For CCCN(C(=O)c1ccccc1)c1ccc(C(O)(C(F)(F)F)C(F)(F)F)cc1, the EC50 [1] was 3.5 µM, the “Ratio CC50/EC50” value [2] was 4.3 and the CC50 [3] was 15 µM.

For Cc1cccc(C(=O)N(C)c2ccc(C(O)(C(F)(F)F)C(F)(F)F)cc2)c1, the EC50 [1] was 5.8 µM, the “Ratio CC50/EC50” value [2] was 3.4 and the CC50 [3] was 20 µM.

In the case of CC(=O)N(C)c1ccc(C(O)(C(F)(F)F)C(F)(F)F)cc1, the EC50 [1] is reported as 14 µM, the “Ratio CC50/EC50” value [2] is reported as 2.9 and the CC50 [3] is reported as 40 µM.

In the case of CN(c1ccc(C(O)(C(F)(F)F)C(F)(F)F)cc1)S(=O)(=O)c1ccccc1Cl, the EC50 [1] is reported as 0.17 µM, the “Ratio CC50/EC50” value [2] is reported as 88 and the CC50 [3] is reported as 15 µM.

With CN(C(=O)c1ccccn1)c1ccc(C(O)(C(F)(F)F)C(F)(F)F)cc1 the EC50 [1] was greater than 100 µM and the CC50 [3] was greater than 100 µM.

With CN(C(=O)c1ccccc1)c1ccc(C(O)(C(F)(F)F)C(F)(F)F)cc1 the EC50 [1] was 0.32 µM, the EC50 [5] was greater than 20 µM and the “Ratio CC50/EC50” value [2] was 203. The CC50 [3] was 65 µM.

Work on CCCC(=O)N(C)c1ccc(C(O)(C(F)(F)F)C(F)(F)F)cc1 yielded an EC50 [1] of 3.8 µM and a CC50 [3] greater than 100 µM.

Cc1cc(N(C)C(=O)c2ccccc2)ccc1C(O)(C(F)(F)F)C(F)(F)F gave an EC50 [1] greater than 100 µM and a CC50 [3] of 87 µM.

In the case of Cc1ccc(S(=O)(=O)N(C)c2ccc(C(O)(C(F)(F)F)C(F)(F)F)cc2)cc1, the EC50 [1] is reported as 0.44 µM, the “Ratio CC50/EC50” value [2] is reported as 34 and the CC50 [3] is reported as 15 µM.

For Cc1ccccc1S(=O)(=O)N(C)c1ccc(C(O)(C(F)(F)F)C(F)(F)F)cc1, the EC50 [1] was 0.36 µM, the “Ratio CC50/EC50” value [2] was 33 and the CC50 [3] was 12 µM.

In the case of CN(c1ccc(C(O)(C(F)(F)F)C(F)(F)F)cc1)S(=O)(=O)c1cccc(F)c1, the EC50 [1] is reported as 0.36 µM, the “Ratio CC50/EC50” value [2] is reported as 53 and the CC50 [3] is reported as 19 µM.

With Cc1ccc(C(=O)N(C)c2ccc(C(O)(C(F)(F)F)C(F)(F)F)cc2)cc1 the EC50 [1] was 10 µM, the “Ratio CC50/EC50” value [2] was 2.6 and the CC50 [3] was 26 µM.

With CN(C(=O)c1cccnc1)c1ccc(C(O)(C(F)(F)F)C(F)(F)F)cc1 the EC50 [1] was 45 µM, the “Ratio CC50/EC50” value [2] was 1.4 and the CC50 [3] was 63 µM.

In the case of CN(c1ccc(C(O)(C(F)(F)F)C(F)(F)F)cc1)S(=O)(=O)c1ccccc1, the EC50 [1] is reported as 0.19 µM, the IC60 [1] is reported as 5 µM and the “Ratio CC50/EC50” value [2] is reported as 84. For the same compound, the CC50 [3] was 16 µM, the Activity [6] was “Dose-dependent effect” and the Activity [7] was “Dose-dependent effect”. For the same compound, the inhibition [8] was “inactive” and the Activity [9] was “Dose-dependent effect”.

With Cc1cccc(S(=O)(=O)N(C)c2ccc(C(O)(C(F)(F)F)C(F)(F)F)cc2)c1 the EC50 [1] was 0.35 µM, the “Ratio CC50/EC50” value [2] was 31 and the CC50 [3] was 11 µM.

With O=C(Nc1ccc(C(O)(C(F)(F)F)C(F)(F)F)cc1)c1ccccc1 the EC50 [1] was 4.1 µM, the “Ratio CC50/EC50” value [2] was 2.9 and the CC50 [3] was 12 µM.

In the case of Cc1ccccc1C(=O)N(C)c1ccc(C(O)(C(F)(F)F)C(F)(F)F)cc1, the EC50 [1] is reported as 17 µM, the “Ratio CC50/EC50” value [2] is reported as 2.2 and the CC50 [3] is reported as 38 µM.

In the case of CN(C(=O)c1ccccc1)c1ccccc1C(O)(C(F)(F)F)C(F)(F)F, the EC50 [1] is reported as greater than 20 µM and the CC50 [3] is reported as greater than 20 µM.

For CCCCC(=O)N(C)c1ccc(C(O)(C(F)(F)F)C(F)(F)F)cc1, the EC50 [1] was 2.3 µM, the “Ratio CC50/EC50” value [2] was 11 and the CC50 [3] was 26 µM.

In the case of CN(c1ccc(C(O)(C(F)(F)F)C(F)(F)F)cc1)S(=O)(=O)c1ccccc1Br, the EC50 [1] is reported as 0.5 µM, the “Ratio CC50/EC50” value [2] is reported as 18 and the CC50 [3] is reported as 9.1 µM.

With CN(C(=O)Nc1ccccc1)c1ccc(C(O)(C(F)(F)F)C(F)(F)F)cc1 the EC50 [1] was 5.7 µM and the CC50 [3] was greater than 20 µM.

In the case of CN(C(=O)C12CC3CC(CC(C3)C1)C2)c1ccc(C(O)(C(F)(F)F)C(F)(F)F)cc1, the EC50 [1] is reported as 1 µM, the “Ratio CC50/EC50” value [2] is reported as 17 and the CC50 [3] is reported as 17 µM.

In the case of Cc1cc(C(O)(C(F)(F)F)C(F)(F)F)ccc1N(C)C(=O)c1ccccc1, the EC50 [1] is reported as 1.7 µM, the “Ratio CC50/EC50” value [2] is reported as 5.3 and the CC50 [3] is reported as 9 µM.

In the case of CN(C(=O)c1cccs1)c1ccc(C(O)(C(F)(F)F)C(F)(F)F)cc1, the EC50 [1] is reported as 2.6 µM, the “Ratio CC50/EC50” value [2] is reported as 13 and the CC50 [3] is reported as 33 µM.

With CCN(C(=O)c1ccccc1)c1ccc(C(O)(C(F)(F)F)C(F)(F)F)cc1 the EC50 [1] was 0.78 µM, the “Ratio CC50/EC50” value [2] was 24 and the CC50 [3] was 19 µM.

For COc1ccc(S(=O)(=O)N(C)c2ccc(C(O)(C(F)(F)F)C(F)(F)F)cc2)cc1, the EC50 [1] was 1.4 µM, the “Ratio CC50/EC50” value [2] was 5.6 and the CC50 [3] was 7.9 µM.

In the case of CN(C(=O)C1CCCCC1)c1ccc(C(O)(C(F)(F)F)C(F)(F)F)cc1, the EC50 [1] is reported as 0.23 µM, the “Ratio CC50/EC50” value [2] is reported as 87 and the CC50 [3] is reported as 20 µM.
